Rows were chosen to be rich in hits. Some 1.6% of all compounds tested hit in one or more screens of this group.
S100A4 inh HTS = inhibitors of S100A4-myosin IIA peptide binding, primary screen, biochemical, fluorescence polarization, TAMRA-MyoIIA peptide. Protein S100-A4 (Homo sapiens), P26447. inhibition, % at 10.7 µM. 0.14% of 360,000 active. AID 652163, 2013;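 active = mean inhibition of at least 70% across replicates, with every replicate also reaching that level; inconclusive = mean inhibition reaches 70% but some replicates fall short; inactive = mean inhibition below 70%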
Target sequence (P26447 whole entry, looked up): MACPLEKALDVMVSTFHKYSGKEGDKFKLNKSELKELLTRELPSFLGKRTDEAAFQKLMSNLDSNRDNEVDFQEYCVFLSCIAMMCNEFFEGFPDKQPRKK
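Test system: S100A4 monomer protein; Medium: HEPES pH 7.2 with CaCl2, KCl, NaCl, DTT, Triton; Probe or stimulus: TAMRA-labelled myosin IIA heavy-chain peptide probe, 5 nM; Doses: one dose per compound; Times: polarization read 5 min after assay mix addition, stable 5–60 min; Benchmarks: neutral control DMSO, positive control TFP.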
dFosB act-1 = activators of delta FosB homodimer, primary screen, biochemical, fluorescence polarization, TAMRA-CDK5 oligo, single point; purified delta FosB; percent of positive-control signal above neutral wells; activation, % at 25 µM; 0.99% of 340,000 active; AID 493131, 2011;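 active = mean activation above about 17%, with every replicate also reaching it, limit read from the data, passing the limit was not always enough; inconclusive = only one of the two conditions met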
SR-BI DiI-HDL act = activators of SR-BI mediated DiI-HDL uptake, primary screen, ldlA[mSR-BI] CHO cells, DiI fluorescence. 0.096% of 320,000 active. 3 h; 100 = double the neutral-control signal. activation, % at 12.5 µM;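 active = mean replicate activation of at least 60% and every replicate at or above 60%; inconclusive = mean or all-replicate condition met, but not both; inactive = mean below 60% and not all replicates reaching 60%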;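 note: 0% = median plate neutral-control signal and 100% = twice that signal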
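Test system: SR-BI-overexpressing, LDLR-lacking CHO cells; Also added: labelled HDL, 10 µg/mL; Measured by: bottom-read cell fluorescence after medium removal, ex 550/em 595 nm; Timing: 3 h uptake period with compound, 37 °C; Buffer or medium: F12, 0.5% BSA, 25 mM HEPES; Doses: single compound concentration, delivered by pin transfer.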
SR-BI HDL uptake = inhibitors of SR-BI mediated HDL lipid uptake, primary screen, ldlA[mSR-BI] cells, fluorescence, single point; Scavenger receptor class B member 1 (Mus musculus), Q61009; inhibition, % at 12.5 µM; AID 488896, 2010; ldlA[mSR-BI] CHO cells, DiI-HDL uptake fluorescence, 3 h; 0.96% of 320,000 active;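 active = mean replicate inhibition of at least 70% and a set share of replicates each scoring 70 or more; inconclusive = meets just one of the two criteria; inactive = fails both criteria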;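 note: 0% = median of neutral control wells and 100% = median of positive control wells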
Target sequence (Q61009 whole entry, looked up): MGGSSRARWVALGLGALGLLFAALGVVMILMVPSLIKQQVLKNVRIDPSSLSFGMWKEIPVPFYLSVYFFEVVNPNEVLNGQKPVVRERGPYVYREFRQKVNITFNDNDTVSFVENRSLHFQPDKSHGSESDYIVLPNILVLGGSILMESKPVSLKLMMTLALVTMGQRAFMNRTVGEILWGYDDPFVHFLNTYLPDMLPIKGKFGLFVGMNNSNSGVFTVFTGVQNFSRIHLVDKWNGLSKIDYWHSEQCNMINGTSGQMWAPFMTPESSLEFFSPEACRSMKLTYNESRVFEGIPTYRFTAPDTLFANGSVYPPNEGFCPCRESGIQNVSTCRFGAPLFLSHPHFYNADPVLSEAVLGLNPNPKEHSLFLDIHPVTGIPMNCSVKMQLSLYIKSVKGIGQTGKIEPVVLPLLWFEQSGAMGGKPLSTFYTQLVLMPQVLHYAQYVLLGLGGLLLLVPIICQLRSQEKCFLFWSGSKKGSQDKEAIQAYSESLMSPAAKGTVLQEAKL
RAD54 inh = inhibitors of human RAD54 branch migration, primary screen, biochemical, fluorescence, single point; 0.14% of 360,000 active; inhibition, % at 10.4 µM; AID 602329, 2012; DNA repair and recombination protein RAD54-like (Homo sapiens), Q92698; RAD54 Holliday junction branch migration, FAM/BHQ fluorescence;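 active = mean normalized replicate activity at least 40 and at least half of replicates scoring 40 or more; inconclusive = only one of the two criteria met; inactive = mean below 40 and under half of replicates reaching 40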;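 note: 0% = median of neutral control wells and 100% = median of positive control wells; inhibitors cause a drop in the FAM fluorescence signal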
PvdQ acylase = P. aeruginosa PvdQ acylase inhibitors, primary screen, biochemical, fluorescence, plate reader and imaging, single point; PvdQ acylase [Pseudomonas aeruginosa LESB58]; purified PvdQ acylase; inhibition, % at 10 µM; 0.063% of 340,000 active; AID 488965, 2010; in the data active = inhibition above about 30%, passing the limit was not always enough; inconclusive = no clear call, values can overlap the other calls;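 note: 0% = vehicle neutral wells and 100% = reference inhibitor wells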
dFosB act-2 = activators of mouse delta FosB DNA binding, confirmation, biochemical, fluorescence polarization, TAMRA-CDK5 oligo, cherry-picked samples; purified delta FosB; normalised: neutral wells 0, positive control 100; activation, % at 24.9 µM; 2,400 tested, under 10 active; shares compounds with dFosB act-1;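 active = highest replicate activation at or above 34% and every replicate reaching that threshold; inconclusive = meets only one of the two criteria; inactive = meets neither criterion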;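 note: higher polarization means more probe DNA bound by delta FosB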
Starred values were filed as active, the others as inactive.

Results for Cc1c(Nc2nc3ccccc3nc2NS(=O)(=O)c2cccc(Cl)c2)c(=O)n(-c2ccccc2)n1C ?
S100A4 inh HTS: 2; dFosB act-1: -12; SR-BI DiI-HDL act: -2; SR-BI HDL uptake: 2; PvdQ acylase: -10

What do the screens show for `O=C(CSc1nc2ccccc2c(=O)n1-c1ccc(Cl)cc1)c1ccco1`?
dFosB act-1: 53*; SR-BI DiI-HDL act: -9; SR-BI HDL uptake: 9; RAD54 inh: -6; PvdQ acylase: -17; dFosB act-2: 3

Results for COc1ccc(NC(=O)Nc2ccc3c(c2)[C@@H]2C[C@H](CC(=O)NCc4ccccc4F)O[C@@H](CO)[C@@H]2O3)cc1 ?
S100A4 inh HTS: 2; RAD54 inh: 1

What do the screens show for `O=C(CSc1nnc(-c2n[nH]c3ccccc23)n1-c1ccccc1)Nc1cccc(Cl)c1`?
dFosB act-1: 25*; SR-BI DiI-HDL act: -14; SR-BI HDL uptake: 14; PvdQ acylase: -13; dFosB act-2: 8

Results for O=S(=O)(c1ccc(Br)cc1)N1CCN(c2ccc3nnc(-c4ccccc4)n3n2)CC1 ?
S100A4 inh HTS: -2; dFosB act-1: 38*; SR-BI DiI-HDL act: -2; SR-BI HDL uptake: -6; RAD54 inh: 3; PvdQ acylase: -10; dFosB act-2: 0

What do the screens show for `CNc1ccc([N+](=O)[O-])cc1-c1nc2ccccc2[nH]c1=O`?
S100A4 inh HTS: -1; dFosB act-1: 40*; SR-BI DiI-HDL act: -17; SR-BI HDL uptake: 17; RAD54 inh: 0; PvdQ acylase: 7; dFosB act-2: 1

What do the screens show for `O=C(NC(C(=O)N/N=C/c1cccc2ccccc12)c1n[nH]c(=O)c2ccccc12)c1ccccc1` (stereo unspecified)?
dFosB act-1: 28*; SR-BI DiI-HDL act: 18; SR-BI HDL uptake: -18; RAD54 inh: -10; PvdQ acylase: -7; dFosB act-2: 8

Results for COc1ccc(Br)cc1-c1noc(-c2ccccc2)n1 ?
dFosB act-1: 27*; SR-BI DiI-HDL act: -20; SR-BI HDL uptake: 20; RAD54 inh: 6; PvdQ acylase: -21; dFosB act-2: inconclusive

Results for O=C(Nc1cccnc1)c1cc(-c2cccc(Cl)c2)on1 ?
S100A4 inh HTS: 0; dFosB act-1: 57*; SR-BI DiI-HDL act: 10; SR-BI HDL uptake: -10; RAD54 inh: -1; PvdQ acylase: -12; dFosB act-2: 2

How did Cc1ccc(-n2c(C)nc3ccsc3c2=O)cc1 do in these assays?
S100A4 inh HTS: -3; dFosB act-1: -3; SR-BI DiI-HDL act: 5; SR-BI HDL uptake: -5; RAD54 inh: -3; PvdQ acylase: 3

How did CSc1cccc(NC(=O)c2ccc(CN3CCc4ccccc4C3)cc2)c1 do in these assays?
S100A4 inh HTS: -13; dFosB act-1: -4; SR-BI DiI-HDL act: -50; SR-BI HDL uptake: 50; RAD54 inh: -4; PvdQ acylase: 4

What do the screens show for `Cc1cc(C(=O)N/N=C/c2cccc(OC(=O)c3cccc(Br)c3)c2)n[nH]1`?
S100A4 inh HTS: -6; dFosB act-1: 30*; SR-BI DiI-HDL act: -23; SR-BI HDL uptake: 23; RAD54 inh: -4; PvdQ acylase: -20; dFosB act-2: 3

Results for Cc1ccc(S(=O)(=O)N(C)C[C@H]2Oc3c(NC(=O)c4cnccn4)cccc3C(=O)N([C@H](C)CO)C[C@H]2C)cc1 ?
S100A4 inh HTS: -20; RAD54 inh: 0

What do the screens show for `C[C@@H]1CN([C@H](C)CO)C(=O)c2cc(NC(=O)CCC(F)(F)F)ccc2O[C@@H]1CN(C)S(=O)(=O)c1ccccc1`?
S100A4 inh HTS: -4; RAD54 inh: -9

Results for Cc1ccc(S(=O)(=O)N(C)C[C@H]2Oc3ccc(NS(=O)(=O)c4ccccc4)cc3CC(=O)N([C@H](C)CO)C[C@H]2C)cc1 ?
S100A4 inh HTS: 5; RAD54 inh: -1

How did O=C(Nc1nnc(-c2ccccc2SCc2ccccc2)s1)Nc1ccccc1F do in these assays?
dFosB act-1: 91*; SR-BI DiI-HDL act: -22; SR-BI HDL uptake: 22; RAD54 inh: 3; PvdQ acylase: -6; dFosB act-2: -8

Results for O=C(Nc1nnc(Cc2ccc(F)cc2)s1)Nc1ccccc1F ?
S100A4 inh HTS: -20; dFosB act-1: 27*; SR-BI DiI-HDL act: 5; SR-BI HDL uptake: -5; RAD54 inh: 5; PvdQ acylase: 10; dFosB act-2: 7

How did C[C@@H]1CCCCO[C@@H](CN(C)Cc2ccncc2)[C@H](C)CN([C@H](C)CO)C(=O)c2cc(NC(=O)C3CCCCC3)ccc2O1 do in these assays?
S100A4 inh HTS: 1; RAD54 inh: -6

What do the screens show for `COCCSc1nnc(NC(=O)c2ccc(OC)c([N+](=O)[O-])c2)s1`?
S100A4 inh HTS: -1; dFosB act-1: 26*; SR-BI DiI-HDL act: -18; SR-BI HDL uptake: 18; PvdQ acylase: -3; dFosB act-2: -6

Results for O=C(C[C@H]1CC[C@@H]2[C@H](COC[C@H](O)CN2C(=O)c2ccncc2)O1)NCc1ccc(-c2ccccc2)cc1 ?
S100A4 inh HTS: 14; RAD54 inh: 4

What do the screens show for `COc1ccccc1NC(=O)c1sc2ncn(CC(=O)Nc3ccccc3)c(=O)c2c1C`?
S100A4 inh HTS: -3; dFosB act-1: 49*; RAD54 inh: 8; PvdQ acylase: 6; dFosB act-2: 1

Results for CCOc1ccc(-n2c([S-])c(C(=O)Nc3ccc(S(=O)(=O)N4CCOCC4)cc3)[n+]3cc(C(N)=O)ccc23)cc1 ?
S100A4 inh HTS: 0; dFosB act-1: 20*; PvdQ acylase: 14; dFosB act-2: 2

How did CCc1ccccc1NC(=O)c1nnn(CC(=O)Nc2cccc(C)c2C)c1N do in these assays?
dFosB act-1: 42*; SR-BI DiI-HDL act: 0; SR-BI HDL uptake: 0; RAD54 inh: 0; PvdQ acylase: -11; dFosB act-2: -8

What do the screens show for `Cc1noc(C)c1S(=O)(=O)Nc1ccc2c(c1)C(=O)N([C@H](C)CO)C[C@H](C)[C@H](CN(C)C(=O)c1ccccc1)OCCCC[C@H](C)O2`?
S100A4 inh HTS: -7; RAD54 inh: 10

Results for COc1cccc(C(=O)Nc2nnc(-c3ccc(OC)cc3OC)s2)c1 ?
S100A4 inh HTS: 1; dFosB act-1: 39*; RAD54 inh: 1; PvdQ acylase: -6; dFosB act-2: 7
